# Results gathered from unrelated publications.
# Each line is one published result; the experiments were not run side by side.
# Target: MAP/microtubule affinity-regulating kinase 4 (MARK4, Homo sapiens, UniProt Q96L34)
# Observed: enzyme activity
# Mode: inhibitor
# Sequence (Q96L34 1-752, as in one of the studies): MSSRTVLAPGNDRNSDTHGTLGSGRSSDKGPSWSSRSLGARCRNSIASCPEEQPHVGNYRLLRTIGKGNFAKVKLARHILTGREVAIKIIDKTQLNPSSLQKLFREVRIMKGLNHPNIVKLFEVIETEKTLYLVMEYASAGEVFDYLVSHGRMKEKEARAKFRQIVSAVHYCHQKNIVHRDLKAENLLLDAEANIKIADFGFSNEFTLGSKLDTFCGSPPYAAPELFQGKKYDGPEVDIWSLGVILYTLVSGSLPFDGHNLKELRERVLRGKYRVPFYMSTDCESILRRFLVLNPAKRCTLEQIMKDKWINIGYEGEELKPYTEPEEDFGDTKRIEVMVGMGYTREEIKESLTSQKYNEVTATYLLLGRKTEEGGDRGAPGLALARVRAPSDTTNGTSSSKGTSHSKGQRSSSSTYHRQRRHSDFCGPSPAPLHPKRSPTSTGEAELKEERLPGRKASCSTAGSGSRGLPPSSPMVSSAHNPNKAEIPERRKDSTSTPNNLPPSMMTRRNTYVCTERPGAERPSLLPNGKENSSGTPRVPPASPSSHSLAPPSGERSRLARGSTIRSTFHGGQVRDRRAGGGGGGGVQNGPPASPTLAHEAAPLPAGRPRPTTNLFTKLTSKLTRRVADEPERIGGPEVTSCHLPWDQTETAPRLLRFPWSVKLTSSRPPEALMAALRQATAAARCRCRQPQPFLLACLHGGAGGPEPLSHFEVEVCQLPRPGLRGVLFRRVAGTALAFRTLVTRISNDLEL
technique,concentration,remaining activity [%],Compound
,1 µM,91,COc1cc(Cl)c(C(=O)N[C@@H](CN[C@H]2CC[C@@H](N)CC2)Cc2ccc(C#N)cc2)cc1-c1ccc(CN[C@H](C)c2ccc(C)cc2)o1
radiometric,1 µM,84,CC(C)(C)c1nc(-c2cccc(NS(=O)(=O)c3c(F)cccc3F)c2F)c(-c2ccnc(N)n2)s1
radiometric,1 µM,3,Brc1cnc(Nc2cccc(CN3CCOCC3)c2)nc1NCCc1c[nH]cn1
,23.5 nM,94,Cc1ccc(C(=O)Nc2ccc(CN3CCN(C)CC3)c(C(F)(F)F)c2)cc1C#Cc1cnc2cccnn12
,10 µM,89,FC(F)c1nc2ccccc2n1-c1nc(N2CCOCC2)nc(N2CCOCC2)n1
,5 µM,97.9,O=C(Nc1cnn(-c2csc(C(=O)NC3COC3)c2)c1)Nc1c(F)cccc1Cl
radiometric,1 µM,113,Cc1nn(CC(F)(F)F)cc1Nc1nccc(NCCCNC(=O)C2CCC2)n1
radiometric,1 µM,105,COc1cc(Nc2cnc(C#N)c(O[C@H](C)CN(C)C)n2)ncc1-c1cnn(C)c1
radiometric,1 µM,88,Cc1nn(CC(F)(F)F)cc1Nc1ncc(C2CC2)c(NCCc2c[nH]cn2)n1
,0.5 µM,98,Cc1ccc(Nc2nccc(N(C)c3ccc4c(C)n(C)nc4c3)n2)cc1S(N)(=O)=O
,1 µM,97.8,CC(C)(O)[C@H]1CC[C@H](Nc2ccc3ncc(-c4cccc(C(F)(F)F)c4)n3n2)CC1
,10 µM,81,Cn1c(=O)n(-c2ccc(C(C)(C)C#N)cc2)c2c3cc(-c4cnc5ccccc5c4)ccc3ncc21
radiometric,1 µM,99,NS(=O)(=O)c1ccc(CNc2ccnc(Nc3cccc(NC(=O)N4CCCC4)c3)n2)cc1
,10 µM,108,Cc1sc(C(=O)NC2COC2)cc1-n1cc(NC(=O)Nc2c(F)cccc2Cl)cn1
radiometric,1 µM,101,Cc1nn(CC(F)(F)F)cc1Nc1nccc(NCc2ccc(S(N)(=O)=O)cc2)n1
radiometric,1 µM,88,CC(C)(C)c1nc2c(s1)c1nc(N)ncc1c1ccc(NS(=O)(=O)c3c(F)cccc3F)c(F)c12
